“Also recorded” adds a separate entry of the source. Each block holds one compound with its values, some of them ahead of it. Where a SMILES comes first, the peptide text is derived from it. Where no end group is shown, it is not given here. The star is where a group is joined. X2 = C[N+](C)(C)[C@@H](CO)C(=O)*; X1 = C[N+]1(C)CCC[C@H]1C(=O)*
Legend:
recombinant human NRMT = molecular target: T1, recombinant human NRMT (Homo sapiens, UniProt Q9BV86); assay: Isothermal titration calorimetry; assay type: binding; details: 25°C, pH 8.0; for binding to recombinant human NRMT (in words): 10 residue RCC1 N-terminal peptides
T1 sequence (Q9BV86 1-223): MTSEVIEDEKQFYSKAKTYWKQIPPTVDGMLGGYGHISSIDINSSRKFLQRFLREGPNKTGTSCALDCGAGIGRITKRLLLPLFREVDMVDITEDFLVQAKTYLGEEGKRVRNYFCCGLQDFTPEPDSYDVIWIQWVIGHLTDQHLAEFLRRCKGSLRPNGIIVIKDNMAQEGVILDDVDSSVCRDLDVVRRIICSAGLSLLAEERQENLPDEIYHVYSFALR
Outline: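 Recombinant NRMT was dialyzed overnight at 4°C against 50 mM Tris, 50 mM potassium acetate, pH 8.0. Ten-residue RCC1 N-terminal peptides, unmodified or N-methylated, were dissolved in the same buffer. At 25°C, 100 µM enzyme was titrated with 800–1000 µM peptide, and binding curves were fitted.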

[1] = system: recombinant NRMT (SPK-RCC1 substrate); assay: In vitro product inhibition assay, SPK-RCC1 substrate; assay type: biochemical; details: increasing concentrations of product peptide; n=2
Outline: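 Recombinant NRMT methylated RCC1 protein substrates bearing SPK or PPK N-termini in vitro. Increasing concentrations of N-trimethylated SPK or N-dimethylated PPK RCC1 product peptides were present. The read-out was N-terminal methylation of the substrate protein, normalized to the lowest product-peptide condition.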

[2] = system: endogenous NRMT (293LT cells); assay: Co-precipitation of endogenous NRMT with FLAG-tagged substrate proteins; assay type: binding; details: C-terminally FLAG-tagged protein expressed in 293LT cells
Outline: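 C-terminally FLAG-tagged RCC1 or VRK2 expressed in 293LT cells, immunoprecipitated with anti-FLAG, and run on 10% polyacrylamide gel with Coomassie staining. On-bead material washed 3× with 100 mM ammonium bicarbonate (pH 8.0), then reduced, carbamidomethylated and digested with endoproteinase Glu-C (enzyme:protein 1:20). Peptides acidified to pH 3.5 and analysed by nano-LC-MS on C18 capillary columns.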

N-terminus of protein = details: yeast and mammals; ref [24],[25]; cited from earlier work

Compound: CC[C@H](C)[C@H](NC(=O)[C@H](CCCNC(=N)N)NC(=O)[C@H](CCCCN)NC(=O)[C@@H]1CCCN1C(=O)[C@@H]1CCC[N+]1(C)C)C(=O)N[C@@H](C)C(=O)N[C@@H](CCCCN)C(=O)N[C@@H](CCCNC(=N)N)C(=O)N[C@@H](CCCNC(=N)N)C(=O)N[C@@H](CO)C(=O)O [me2PPKRIAKRRS] (X1-PKRIAKRRS-OH; C-terminus assumed)
binding to recombinant human NRMT (in words) (recombinant human NRMT): bound to recombinant human NRMT with high affinity | concentration of efficient inhibition of N-terminal methylation of SPK-RCC1 [1]: 1.3 µM

Compound: PPQRIAKRRS
binding to recombinant human NRMT (in words) (recombinant human NRMT): very low affinity binding (in mM range, data not shown)

Compound: CC[C@H](C)[C@H](NC(=O)[C@H](CCCNC(=N)N)NC(=O)[C@H](CCCCN)NC(=O)[C@@H]1CCCN1C(=O)[C@H](CO)[N+](C)(C)C)C(=O)N[C@@H](C)C(=O)N[C@@H](CCCCN)C(=O)N[C@@H](CCCNC(=N)N)C(=O)N[C@@H](CCCNC(=N)N)C(=O)N[C@@H](CO)C(=O)O [me3SPKRIAKRRS] (X2-PKRIAKRRS-OH; C-terminus assumed)
binding to recombinant human NRMT (in words) (recombinant human NRMT): bound to recombinant human NRMT with high affinity | concentration of efficient inhibition of N-terminal methylation of SPK-RCC1 [1]: 1.3 µM

Compound: VRK2-FLAG: FLAG-tagged VRK2, possesses a P-P-K motif
capture / co-precipitation of endogenous NRMT (in words) [2]: efficiently captured endogenous NRMT | capture / co-precipitation of endogenous NRMT (in words) ([2]; listed as VRK2): captured more NRMT than the RCC1; also recorded: NRMT is co-precipitated

Kd (recombinant human NRMT; Kd, bi-phasic titration curve, second phase): 136 nM
Compound: PPKRIAKRRS [PPKRIAKRRS]

Compound: SPQRIAKRRS
binding to recombinant human NRMT (in words) (recombinant human NRMT): very low affinity binding (in mM range, data not shown)

Compound: PWP1: protein with MNR-N-terminus
N-terminal acetylation reported (in words) (N-terminus of protein): reported to be N-terminally acetylated

— publication PMC3447998 (Biochemistry, 2012)
